Results published in PMC8193639 (Journal of the American Chemical Society, 2021).

Experiments:
14-3-3/ERα complex = molecular target: T1, 14-3-3/ERα complex (Homo sapiens, UniProt P61981); assay: Selectivity panel, FA protein titration; assay type: binding; conditions: 100 μM compound; C-terminal phosphorylation motif
T1 sequence (P61981 1-247): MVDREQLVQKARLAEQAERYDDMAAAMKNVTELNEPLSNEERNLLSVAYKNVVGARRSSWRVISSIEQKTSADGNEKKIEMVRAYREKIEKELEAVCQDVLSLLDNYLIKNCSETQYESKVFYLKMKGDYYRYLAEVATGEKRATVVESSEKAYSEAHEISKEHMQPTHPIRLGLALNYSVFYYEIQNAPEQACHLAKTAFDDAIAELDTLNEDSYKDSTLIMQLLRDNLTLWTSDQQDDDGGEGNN

Pin1_72/14-3-3γ complex [1] = molecular target: T2, Pin1_72/14-3-3γ complex (Homo sapiens, UniProt P61981); assay: biochemical
Pin1_72/14-3-3γ complex [2] = molecular target: T2, Pin1_72/14-3-3γ complex; assay: FA protein titration of 14-3-3γ in presence of 100 μM compound; assay type: binding
AS160/14-3-3γ complex = assay: Selectivity panel, FA protein titration; assay type: binding; conditions: 100 μM fragment; Phe +1
p65pS45/14-3-3γ = assay: Selectivity panel, FA protein titration; assay type: binding; conditions: 100 μM fragment; Ile +1
Abl1pT735/14-3-3γ = assay: Selectivity panel, FA protein titration; assay type: binding; conditions: 100 μM fragment; Leu +1
14-3-3γ = molecular target: T3, 14-3-3γ (Homo sapiens, UniProt P61981); assay: Thermal shift assay, 14-3-3γ alone; assay type: binding; conditions: compound added to 14-3-3γ alone
T3 sequence (P61981 1-247): T1 sequence (P61981 1-247)
Summary of the method: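 Thermal shift assay as an orthogonal check of complex stabilization. Read-out is the 14-3-3γ melting temperature with test compound present. Protein is either alone or with acetylated Pin1 peptide added at 5 or 50 equiv.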

TBC1D237/14-3-3γ = molecular target: T4, TBC1D237/14-3-3γ (Homo sapiens, UniProt P61981); assay: Selectivity panel, FA protein titration; assay type: binding; conditions: 100 μM fragment; Gln +1
T4 sequence (P61981 1-247): T1 sequence (P61981 1-247)

B-Raf_729/14-3-3γ = molecular target: T5, B-Raf_729/14-3-3γ (Homo sapiens, UniProt P61981); assay: Selectivity panel, FA protein titration; assay type: binding; conditions: 100 μM fragment; Glu +1
T5 sequence (P61981 1-247): T1 sequence (P61981 1-247)

ERRγ_179/14-3-3γ = molecular target: T6, ERRγ_179/14-3-3γ (Homo sapiens, UniProt P61981); assay: Selectivity panel, FA protein titration; assay type: binding; conditions: 100 μM fragment; Cys +1
T6 sequence (P61981 1-247): T1 sequence (P61981 1-247)

Mypt1_472/14-3-3γ = molecular target: T7, Mypt1_472/14-3-3γ (Homo sapiens, UniProt P61981); assay: Selectivity panel, FA protein titration; assay type: binding; conditions: 100 μM fragment; Ser +1
T7 sequence (P61981 1-247): T1 sequence (P61981 1-247)

C-Raf/14-3-3γ = molecular target: T8, C-Raf/14-3-3γ (Homo sapiens, UniProt P61981); assay: Selectivity panel, FA protein titration; assay type: binding; conditions: 100 μM fragment; Thr +1
T8 sequence (P61981 1-247): T1 sequence (P61981 1-247)

14-3-3/Pin1_72 complex = 14-3-3/Pin1_72 complex (Homo sapiens, UniProt P61981); assay: Cooperativity analysis, 2D FA protein titrations; assay type: binding
CFTRpS753/14-3-3γ = assay: Selectivity panel, FA protein titration; assay type: binding; conditions: 100 μM fragment; Val +1

| Compound | SF / complex stabilization (14-3-3/ERα complex) | EC50 (Pin1_72/14-3-3γ complex [1]) [µM] | Kd (Pin1_72/14-3-3γ complex [2]) [µM] | SF (stabilization factor) (Pin1_72/14-3-3γ complex [2]; KD,DMSO/KD,compound, internal DMSO control, 100 μM fragment) [fold] | effect on 14-3-3 melting temperature (14-3-3γ) | SF / complex stabilization (TBC1D237/14-3-3γ) | SF / complex stabilization (B-Raf_729/14-3-3γ) | SF / complex stabilization (ERRγ_179/14-3-3γ) | SF / complex stabilization (Mypt1_472/14-3-3γ) | SF / complex stabilization (C-Raf/14-3-3γ) | concentration necessary to induce a 2-fold increase in PPI stabilization (14-3-3/Pin1_72 complex) [µM] | SF / complex stabilization (AS160/14-3-3γ complex) [fold] | SF / complex stabilization (p65pS45/14-3-3γ) | SF / complex stabilization (Abl1pT735/14-3-3γ) | SF / complex stabilization (CFTRpS753/14-3-3γ) |
| --- | --- | --- | --- | --- | --- | --- | --- | --- | --- | --- | --- | --- | --- | --- | --- |
| C=CC(C)(C)OC[C@H]1O[C@H](O[C@@H]2C3=C([C@H](C)COC(C)=O)C[C@H](O)[C@]3(C)/C=C3/[C@@H](COC)CC[C@H]3[C@@H](C)[C@H]2O)[C@H](O)[C@@H](OC(C)=O)[C@@H]1O [FCA, fusicoccin A, reference compound] | 160 fold |  |  |  |  |  |  |  |  |  |  |  |  |  |  |
| O=Cc1ccc(-n2ccnc2-c2cc(Br)ccc2F)cc1Br [fragment 27] | not responsive to fragment stabilization | 118 ± 7 |  |  | no significant effect | no significant stabilization | no significant stabilization | no significant stabilization | no significant stabilization | abolishes any stabilizing effect |  | 1.2 to 2.7 | no significant complex stabilization | no significant complex stabilization |  |
| O=Cc1ccc(-n2ccnc2-c2ccc(F)cc2F)cc1Br [fragment 28] | not responsive to fragment stabilization | 79 ± 3 |  |  | no significant effect | no significant stabilization | no significant stabilization | no significant stabilization | no significant stabilization | abolishes any stabilizing effect | 1 | 1.2 to 2.7 | some stabilizing activity | some stabilizing activity | some stabilizing activity |

More lines, main results first:

| SF / complex stabilization (14-3-3/ERα complex) | EC50 (Pin1_72/14-3-3γ complex [1]) [µM] | Kd (Pin1_72/14-3-3γ complex [2]) [µM] | SF (stabilization factor) (Pin1_72/14-3-3γ complex [2]; KD,DMSO/KD,compound, internal DMSO control, 100 μM fragment) [fold] | effect on 14-3-3 melting temperature (14-3-3γ) | SF / complex stabilization (TBC1D237/14-3-3γ) | SF / complex stabilization (B-Raf_729/14-3-3γ) | SF / complex stabilization (ERRγ_179/14-3-3γ) | SF / complex stabilization (Mypt1_472/14-3-3γ) | SF / complex stabilization (C-Raf/14-3-3γ) | concentration necessary to induce a 2-fold increase in PPI stabilization (14-3-3/Pin1_72 complex) [µM] | Compound | SF / complex stabilization (AS160/14-3-3γ complex) [fold] | SF / complex stabilization (p65pS45/14-3-3γ) | SF / complex stabilization (Abl1pT735/14-3-3γ) | SF / complex stabilization (CFTRpS753/14-3-3γ) |
| --- | --- | --- | --- | --- | --- | --- | --- | --- | --- | --- | --- | --- | --- | --- | --- |
|  | > 1000 |  |  |  |  |  |  |  |  |  | Cc1cn(-c2ccc(C=O)cc2)cn1 [fragment 4] |  |  |  |  |
| not responsive to fragment stabilization | 101 ± 6 | 2.16 ± 0.123 | 10.8 |  |  |  |  |  |  |  | O=Cc1ccc(-n2ccnc2-c2ccccc2)cc1Br [fragment 13] | 1.2 to 2.7 |  |  |  |
